According to article PMC2828537 (Pflugers Archiv : European journal of physiology, 2009):
Structures can show the parent of a compound that is named as a salt. Marks after values point to notes of the source that are not given here.

Key:
[1] = target: T1, human TRPA1 endogenously expressed in WI-38 fibroblasts (Homo sapiens, UniProt O75762); assay: Fluo4 [Ca2+]i assay in WI-38 fibroblasts; format: cell-based; settings: for agonist effect on Fluo4 fluorescence ([Ca2+]i) in WI-38 cells: 300 µM; for antagonist effect on the response induced by FFA or AITC: 100 µM added 2 min before the agonist, data not shown; for effect of antagonist on response to AITC / effect of antagonist preincubation on response to FFA: antagonist 20 µM; for effect of antagonist on response to AITC: AITC 33 µM; for effect of antagonist preincubation on response to FFA: FFA 33 µM
T1 sequence (O75762 whole entry): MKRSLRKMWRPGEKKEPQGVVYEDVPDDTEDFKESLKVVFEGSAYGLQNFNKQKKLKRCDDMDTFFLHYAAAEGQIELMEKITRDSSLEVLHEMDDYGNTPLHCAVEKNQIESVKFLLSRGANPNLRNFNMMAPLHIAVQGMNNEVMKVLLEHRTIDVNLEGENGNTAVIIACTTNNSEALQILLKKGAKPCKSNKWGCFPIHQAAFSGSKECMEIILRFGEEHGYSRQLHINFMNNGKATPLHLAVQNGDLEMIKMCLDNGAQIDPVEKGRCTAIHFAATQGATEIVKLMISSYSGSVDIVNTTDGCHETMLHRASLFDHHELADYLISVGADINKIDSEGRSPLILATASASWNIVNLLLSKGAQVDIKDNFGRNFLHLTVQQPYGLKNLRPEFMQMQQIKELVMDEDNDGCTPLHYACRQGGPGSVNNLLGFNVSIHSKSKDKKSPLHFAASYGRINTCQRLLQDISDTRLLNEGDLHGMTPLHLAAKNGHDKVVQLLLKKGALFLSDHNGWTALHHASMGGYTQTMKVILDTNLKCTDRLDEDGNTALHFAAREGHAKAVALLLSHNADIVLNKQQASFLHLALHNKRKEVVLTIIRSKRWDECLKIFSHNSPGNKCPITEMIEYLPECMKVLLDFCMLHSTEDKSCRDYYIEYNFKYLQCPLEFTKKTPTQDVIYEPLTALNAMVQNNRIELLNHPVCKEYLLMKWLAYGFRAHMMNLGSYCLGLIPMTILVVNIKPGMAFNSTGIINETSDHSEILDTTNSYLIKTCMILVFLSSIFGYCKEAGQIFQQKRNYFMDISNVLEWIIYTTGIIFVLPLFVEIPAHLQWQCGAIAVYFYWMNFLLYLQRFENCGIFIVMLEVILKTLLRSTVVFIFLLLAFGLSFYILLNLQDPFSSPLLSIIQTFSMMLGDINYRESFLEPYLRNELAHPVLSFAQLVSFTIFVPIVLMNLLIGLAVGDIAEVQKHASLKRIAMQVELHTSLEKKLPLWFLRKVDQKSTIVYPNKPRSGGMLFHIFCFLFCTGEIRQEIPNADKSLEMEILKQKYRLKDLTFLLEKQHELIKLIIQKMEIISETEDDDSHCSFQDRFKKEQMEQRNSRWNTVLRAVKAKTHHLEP

rat TRPA1 = rat TRPA1 (Rattus norvegicus, UniProt Q6RI86); assay: Two-electrode voltage clamp of Xenopus oocytes expressing rat TRPA1; format: cell-based; settings: for effect on current in TRPA1-expressing oocytes: 300 µM; for interaction with AITC, CA, or cold on channel activation: 30 µM fenamate with 3 µM AITC or CA, or 14°C; for current evoked by agonist alone, % of that evoked by 30 µM FFA: 3 µM agonist alone; for EC50: nominally Ca2+-free bath
rat TRPA1, sequence (Q6RI86 whole entry): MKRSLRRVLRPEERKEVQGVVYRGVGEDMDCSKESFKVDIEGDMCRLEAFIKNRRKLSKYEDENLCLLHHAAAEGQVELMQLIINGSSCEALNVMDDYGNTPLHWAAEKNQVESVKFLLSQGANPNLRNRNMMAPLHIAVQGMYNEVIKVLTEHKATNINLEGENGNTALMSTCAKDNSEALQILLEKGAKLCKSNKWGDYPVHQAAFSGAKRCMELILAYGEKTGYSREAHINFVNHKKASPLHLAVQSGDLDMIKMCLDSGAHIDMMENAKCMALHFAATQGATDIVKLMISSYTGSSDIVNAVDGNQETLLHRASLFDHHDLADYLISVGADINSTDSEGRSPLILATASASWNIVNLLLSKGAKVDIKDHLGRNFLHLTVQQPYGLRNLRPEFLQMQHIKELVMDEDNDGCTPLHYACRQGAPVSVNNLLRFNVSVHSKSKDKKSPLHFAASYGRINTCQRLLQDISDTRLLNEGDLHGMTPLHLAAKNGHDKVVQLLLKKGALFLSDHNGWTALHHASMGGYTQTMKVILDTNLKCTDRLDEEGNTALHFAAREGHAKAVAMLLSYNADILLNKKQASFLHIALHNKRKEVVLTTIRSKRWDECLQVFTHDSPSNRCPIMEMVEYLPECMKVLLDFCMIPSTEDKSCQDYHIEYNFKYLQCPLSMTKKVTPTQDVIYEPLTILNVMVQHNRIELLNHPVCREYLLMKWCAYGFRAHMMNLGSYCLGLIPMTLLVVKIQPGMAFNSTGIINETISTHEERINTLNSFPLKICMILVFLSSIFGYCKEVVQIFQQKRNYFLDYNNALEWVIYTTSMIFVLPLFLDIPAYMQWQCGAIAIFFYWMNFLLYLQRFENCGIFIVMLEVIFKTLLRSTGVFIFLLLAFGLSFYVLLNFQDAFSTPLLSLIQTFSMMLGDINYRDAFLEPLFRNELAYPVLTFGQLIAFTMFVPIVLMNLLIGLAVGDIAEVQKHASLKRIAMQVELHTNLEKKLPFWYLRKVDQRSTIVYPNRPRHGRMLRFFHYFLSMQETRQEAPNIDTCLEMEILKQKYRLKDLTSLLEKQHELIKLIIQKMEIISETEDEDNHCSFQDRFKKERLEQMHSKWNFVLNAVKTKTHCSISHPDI

HEK293 cells = assay: Fluo4 [Ca2+]i assay in parental HEK293 cells; format: cell-based; settings: 300 µM
In short: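 Wild-type HEK293 cells in DMEM (4.5 mg/ml glucose, 10% heat-inactivated FBS, penicillin/streptomycin), plated on polyornithine-treated wells for 14–18 hrs. Loaded with Fluo4-AM (2 µM, 60 min, 37°C) in ECS with 2 mM probenecid, then washed. Test compound was given robotically at 300 µM final. Fluorescence was read on a plate reader at ex 494/em 525 nm, 0.67 Hz, 20–25°C.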

[2] = target: human TRPA1 Cys621Ser, Cys641Ser and Cys665Ser triple mutant (Homo sapiens, UniProt O75762, C621S/C641S/C665S); assay: Currents of human TRPA1 triple cysteine mutant; format: cell-based; settings: HH, unpublished results
human TRPA1 Cys621Ser, Cys641Ser and Cys665Ser triple mutant, sequence (O75762 whole entry C621S/C641S/C665S): as the sequence (O75762 whole entry) above, with C621S, C641S, C665S counted along it

[3] = test system: TRPA1 channels heterologously expressed in mammalian cells and Xenopus oocytes; settings: read-out: EC50 reported in the literature; as low as; cited from earlier work
human TRPA1 = human TRPA1 (Homo sapiens, UniProt O75762); assay: Fluo4 [Ca2+]i assay in HEK-A1 cells; format: cell-based; settings: for nH (Hill coefficient): HEK-A1 cells
human TRPA1, sequence (O75762 whole entry): as the sequence (O75762 whole entry) above

[4] = target: T1, human TRPA1 endogenously expressed in WI-38 fibroblasts; assay: Whole-cell recordings of WI-38 cells; format: cell-based; settings: ruthenium red 30 µM in the bath
In short: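 WI-38 cells grown in MEM with 10% heat-inactivated FBS and penicillin/streptomycin at 37°C, 5% CO₂. Cells were detached with 0.05% trypsin plus 0.53 mM EDTA in Ca²⁺/Mg²⁺-free HBSS for 5–10 min, held at 37°C, then settled on polyornithine-coated coverslips for 3–5 min before perfusion. Whole-cell voltage clamp was sampled at 5 kHz, with 100 ms ramps from −100 to +100 mV (holding −60 mV) applied every 0.5 s.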

EC50 [1] | agonist effect on Fluo4 fluorescence ([Ca2+]i) in WI-38 cells [1] | effect on current in TRPA1-expressing oocytes (rat TRPA1) | nH (Hill coefficient) ([1]; WI-38 cells) | Structure (SMILES) | effect on Fluo4 fluorescence in HEK293 cells (HEK293 cells) | also measured
> 500 µM | increased the Fluo4 fluorescence | very weak activator |  | CC(C(=O)O)c1cccc(C(=O)c2ccccc2)c1 (stereo not drawn) [ketoprofen, Ketoprofen] | little effect | 
 | increased the Fluo4 fluorescence |  | 1.5 ± 0.2 | Cc1cccc(Nc2ccccc2C(=O)O)c1C [MFA, mefenamic acid] | little effect | interaction with AITC, CA, or cold on channel activation (rat TRPA1): positive synergistic effects
 | fail to activate | did not have an effect |  | COc1ccc2cc([C@H](C)C(=O)O)ccc2c1 [naproxen, (S)-naproxen] |  | antagonist effect on the response induced by FFA or AITC [1]: do not act as antagonists
470 ± 54 µM | increased the Fluo4 fluorescence | caused current increases |  | COc1ccc2c(c1)c(CC(=O)O)c(C)n2C(=O)c1ccc(Cl)cc1 [indomethacin] | little effect | nH (Hill coefficient), fixed to make the fit ([1]; WI-38 cells, nH was fixed to 1.5): 1.5 ^b
 | did not act as agonists |  |  | CC(C)Cc1ccc([C@H](C)C(=O)O)cc1 [ibuprofen, (S)-(+)-ibuprofen] |  | 
 | did not act as agonists |  |  | CC(=O)Oc1ccccc1C(=O)O [acetylsalicylic acid, Acetylsalicylic acid] |  | 
157 ± 8 µM | rapid fluorescence increase |  | 1.1 ± 0.1 | COC(=O)C1=C(C)NC(C)=C(C(=O)OC)C1c1ccccc1[N+](=O)[O-] [nifedipine] |  | EC50 (human TRPA1): 140 ± 23 µM; nH (Hill coefficient) (human TRPA1): 1.0 ± 0.1; EC50 [3]: 0.4 µM
342 ± 6 µM | increased the Fluo4 fluorescence | caused current increases | 1.5 ± 0.1 | CC(C(=O)O)c1ccc(-c2ccccc2)c(F)c1 (racemic) [flurbiprofen, (±)-flurbiprofen] | little effect | EC50 (human TRPA1): 310 ± 66 µM; nH (Hill coefficient) (human TRPA1): 2.0 ± 0.3

Further lines, the compound ahead of its results:

Structure (SMILES) | EC50 [1] | agonist effect on Fluo4 fluorescence ([Ca2+]i) in WI-38 cells [1] | effect on current in TRPA1-expressing oocytes (rat TRPA1) | nH (Hill coefficient) ([1]; WI-38 cells) | effect on Fluo4 fluorescence in HEK293 cells (HEK293 cells) | also measured
O=C(c1ccccc1)c1ccc2n1CCC2C(=O)O (stereo not drawn) [ketorolac, ketorolac tromethamine salt] |  | fail to activate | did not have an effect |  |  | antagonist effect on the response induced by FFA or AITC [1]: do not act as antagonists
NCCOB(c1ccccc1)c1ccccc1 [2APB, 2-aminoethoxydiphenyl borate] |  |  |  |  |  | concentration-response curve in triple cysteine mutant [2]: right-shifted
CC(=C\c1ccc(Cl)cc1)/C(C)=N/O [AP-18] |  |  |  |  |  | effect of antagonist on response to AITC [1]: blocked; effect of antagonist preincubation on response to FFA [1]: inhibited
CC1CCC(C(C)C)C(O)C1 (stereo not drawn) [menthol] |  |  |  |  |  | concentration-response curve in triple cysteine mutant [2]: right-shifted
O=C(O)Cc1ccccc1Nc1c(Cl)cccc1Cl [diclofenac, Diclofenac sodium salt] |  | increased the Fluo4 fluorescence | caused current increases | 1.3 ± 0.2 | little effect | 
O=C/C=C/c1ccccc1 [CA, cinnamaldehyde] | 400 ± 41 µM | rapid fluorescence increase |  | 0.9 ± 0.1 |  | current evoked by agonist alone, % of that evoked by 30 µM FFA (rat TRPA1; +100 mV): 44 ± 16%; current evoked by agonist alone, % of that evoked by 30 µM FFA (rat TRPA1; −100 mV): 45 ± 8%; EC50 [3]: 6.5 µM
C=CCN=C=S [AITC, allyl isothiocyanate] |  | rapid fluorescence increase |  | 1.0 ± 0.1 |  | current evoked by agonist alone, % of that evoked by 30 µM FFA (rat TRPA1; +100 mV): 45 ± 14%; current evoked by agonist alone, % of that evoked by 30 µM FFA (rat TRPA1; −100 mV): 51 ± 10%; nH (Hill coefficient) (human TRPA1): 0.8 ± 0.1; EC50 [3]: 5 µM
C=CC=O [acrolein] |  | rapid fluorescence increase |  | 1.0 ± 0.1 |  | EC50 [3]: 0.8 µM
N.N.N.N.N.N.N.N.N.N.N.N.N.N.[Cl-].[Cl-].[Cl-].[Cl-].[Cl-].[Cl-].[O-2].[O-2].[Ru+3].[Ru+3].[Ru+4] [ruthenium red] |  |  |  |  |  | effect of antagonist on response to AITC [1]: blocked; IC50 ([1]; read-out: IC50 for inhibition of the response to FFA, curve not shown): 2.1 µM; effect on FFA-induced whole-cell currents [4]: completely abolished
O=C(O)c1cccnc1Nc1cccc(C(F)(F)F)c1 [NFA, niflumic acid] | 28 ± 3 µM | increased the Fluo4 fluorescence |  | 1.4 ± 0.2 | little effect | threshold of activation (rat TRPA1): 10 to 30 µM; interaction with AITC, CA, or cold on channel activation (rat TRPA1): positive synergistic effects; Hill co-efficient at +100 mV (rat TRPA1; +100 mV): 2.6 ± 0.3; EC50 (rat TRPA1; EC50 for current activation at +100 mV, +100 mV): 240 ± 12 µM; EC50 (rat TRPA1; EC50 for current activation at −100 mV, −100 mV): 540 ± 27 µM; Hill co-efficient at −100 mV (rat TRPA1; −100 mV): 2.1 ± 0.2
CC(C)c1ccc(NC(=O)Cn2cnc3c2c(=O)n(C)c(=O)n3C)cc1 [HC-030031] |  |  |  |  |  | effect of antagonist on response to AITC [1]: blocked; effect of antagonist preincubation on response to FFA [1]: inhibited
